From ChEMBL document CHEMBL1124231, “Structure-activity relationships among analogues of pemedolac, cis-1-ethyl-1,3,4,9-tetrahydro-4-(phenylmethyl)pyrano[3,4-b]indo le-1-a cetic acid, a potent analgesic agent” (J Med Chem, 1988)

Legend:
Mus musculus [1] = assay: Inhibition against writhing induced by Phenylbenzoquinone in male swiss albino mice at 25 mg/kg; type: functional
Summary of the method: (§1)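 Mice in groups of 10, fasted overnight, dosed by gastric gavage with compound or vehicle (0.5% Tween 80 in distilled water). PBQ given ip 1 h later (0.15 mL of 0.02% per 10 g body weight). Writhes counted per mouse over the following 15 min. […] Benzylamine salts dosed as free acid.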

Rattus norvegicus [2] = assay: Inhibition against adjuvant-induced paw edema at a dose of 25 mg/kg in male Sprague-Dawley rats.; type: functional
Summary of the method: (§2)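 Male Sprague-Dawley rats (180–200 g), left hindpaw injected intradermally with 0.1 mL Freund's complete adjuvant. Compound or vehicle given by gastric gavage just before FCA (day 0) and at 24 and 48 h. Paw volume read by plethysmometer before FCA and on day 3. Edema is the day 0 to day 3 volume difference, averaged per group.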

Mus musculus [3] = assay: Inhibition against writhing induced by Phenylbenzoquinone in male swiss albino mice at 200 mg/kg; type: functional; summary of the method: as §1
Mus musculus [4] = assay: Inhibition against writhing induced by Phenylbenzoquinone in male swiss albino mice at 10 mg/kg; type: functional; summary of the method: as §1
Mus musculus [5] = species on record: Mus musculus; assay: Inhibition against writhing induced by Phenylbenzoquinone in male swiss albino mice; type: functional; summary of the method: as §1
[6] = Partition coefficient (logP); type: physicochemical; conditions: octanol/water
Summary of the method: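 Calculated by computer program, not measured experimentally.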

[7] = Inhibitory activity against prostaglandin biosynthesis in stimulated chondrocyte cell culture; type: functional
Mus musculus [8] = assay: Inhibition against writhing induced by Phenylbenzoquinone in male swiss albino mice; at 25 mg/kg; type: functional; summary of the method: as §1
Rattus norvegicus [9] = assay: Inhibition against adjuvant-induced paw edema at a dose of 25 mg/kg in Male Sprague-Dawley rats; type: functional; summary of the method: as §2

## CCC1(CC(=O)O)OC[C@@H](Cc2ccccc2)c2c1[nH]c1c(C)cccc21 (stereo not given in full)
Mus musculus [1]
  inhibition in vivo at 25 mg/kg: 11%
Rattus norvegicus [2]
  inhibition in vivo at 25 mg/kg: 40%

## C=CC[C@@H]1CCC(CC)(CC(=O)O)c2[nH]c3c(CC)cccc3c21 (stereo not given in full)
Mus musculus [3]
  inhibition in vivo at 200 mg/kg: 23%
Rattus norvegicus [2]
  inhibition in vivo at 25 mg/kg: 35%

## CCC1(CC(=O)O)CC[C@@H](Cc2ccccc2)c2c1[nH]c1c(C)cccc21 (stereo not given in full)
Mus musculus [4]
  inhibition in vivo at 10 mg/kg: 5%
Rattus norvegicus [2]
  inhibition in vivo at 25 mg/kg: 24%

## C=CC[C@H]1COC(CC)(CC(=O)O)c2[nH]c3c(CCC)cccc3c21 (stereo not given in full)
Mus musculus [5]
  ED50: 9.5 mg/kg
Rattus norvegicus [2]
  inhibition in vivo at 25 mg/kg: 32%

## CCC1(CC(=O)O)CC[C@@H](Cc2ccccc2)c2c1[nH]c1ccccc21 (stereo not given in full)
Mus musculus [1]
  inhibition in vivo at 25 mg/kg: 4%
Rattus norvegicus [2]
  inhibition in vivo at 25 mg/kg: 42%

## CCC1(CC(=O)O)CC[C@H](Cc2ccccc2)c2c1[nH]c1ccccc21 (stereo not given in full)
[6]
  logP: 6.2
[7]
  IC50: 0.011 µM
Mus musculus [5]
  ED50: 1.2 mg/kg
Rattus norvegicus [2]
  inhibition in vivo at 25 mg/kg: 49%

## CCc1cccc2c3c([nH]c12)C(CC)(CC(=O)O)CCC3 (stereo not given)
[6]
  logP: 5.3
[7]
  IC50: 0.02 µM

## C=CC[C@H]1COC(CC)(CC(=O)O)c2[nH]c3c(CC)cccc3c21 (stereo not given in full)
[6]
  logP: 4.5
[7]
  IC50: 0.3 µM
Mus musculus [5]
  ED50: 6.2 mg/kg

## CCc1cccc2c3c([nH]c12)C(CC)(CC(=O)O)CC[C@@H]3CC1CC1 (stereo not given in full)
Mus musculus [1]
  inhibition in vivo at 25 mg/kg: 0%
Rattus norvegicus [2]
  inhibition in vivo at 25 mg/kg: 19%

## CCC1(CC(=O)O)OC[C@H](CCc2ccccc2)c2c1[nH]c1ccccc21 (stereo not given in full)
Mus musculus [8]
  inhibition in vivo at 25 mg/kg: 0%
Rattus norvegicus [2]
  inhibition in vivo at 25 mg/kg: 0%

## CCc1cccc2c3c([nH]c12)C(CC)(CC(=O)O)CC[C@@H]3c1ccccc1 (stereo not given in full)
Mus musculus [1]
  inhibition in vivo at 25 mg/kg: 17%
Rattus norvegicus [2]
  inhibition in vivo at 25 mg/kg: 12%

## C=CC[C@H]1COC(CC)(CC(=O)O)c2[nH]c3c(C)cccc3c21 (stereo not given in full)
[6]
  logP: 4
[7]
  IC50: 0.2 µM
Mus musculus [1]
  inhibition in vivo at 25 mg/kg: 10%
Rattus norvegicus [2]
  inhibition in vivo at 25 mg/kg: 54%

## C=CCC[C@H]1CCC(CC)(CC(=O)O)c2[nH]c3c(CC)cccc3c21 (stereo not given in full)
Mus musculus [1]
  inhibition in vivo at 25 mg/kg: 2%
Rattus norvegicus [2]
  inhibition in vivo at 25 mg/kg: 43%

## CCc1cccc2c3c([nH]c12)C(CC)(CC(=O)O)CC[C@H]3Cc1ccccc1 (stereo not given in full)
Mus musculus [1]
  inhibition in vivo at 25 mg/kg: 15%
Rattus norvegicus [2]
  inhibition in vivo at 25 mg/kg: 6%

## C=C[C@H]1CCC(CC)(CC(=O)O)c2[nH]c3c(CC)cccc3c21 (stereo not given in full)
Mus musculus [1]
  inhibition in vivo at 25 mg/kg: 21%
Rattus norvegicus [2]
  inhibition in vivo at 25 mg/kg: 30%

## C=C[C@@H]1CCC(CC)(CC(=O)O)c2[nH]c3c(CC)cccc3c21 (stereo not given in full)
Mus musculus [1]
  inhibition in vivo at 25 mg/kg: 0%
Rattus norvegicus [2]
  inhibition in vivo at 25 mg/kg: 62%

## C=CC[C@H]1CC[C@@](CC)(CC(=O)O)c2[nH]c3c(CC)cccc3c21
[7]
  IC50: 0.015 µM
Mus musculus [1]
  inhibition in vivo at 25 mg/kg: 94%
Rattus norvegicus [2]
  inhibition in vivo at 25 mg/kg: 54%

## CCc1cccc2c3c([nH]c12)C(CC)(CC(=O)O)CC[C@@H]3Cc1ccccc1 (stereo not given in full)
[6]
  logP: 7.4
Mus musculus [5]
  ED50: 22.3 mg/kg
Rattus norvegicus [2]
  inhibition in vivo at 25 mg/kg: 38%

## C=CC[C@H]1CCC(CC)(CC(=O)O)c2[nH]c3c(CC)cccc3c21 (stereo not given in full)
[6]
  logP: 6.3
[7]
  IC50: 0.015 µM
Mus musculus [5]
  ED50: 10.6 mg/kg
Rattus norvegicus [2]
  inhibition in vivo at 25 mg/kg: 44%

## C=CC[C@H]1COC(CC)(CC(=O)O)c2[nH]c3ccccc3c21 (stereo not given in full)
[6]
  logP: 3.3
[7]
  IC50: 0.12 µM
Mus musculus [1]
  inhibition in vivo at 25 mg/kg: 21%
Rattus norvegicus [9]
  inhibition in vivo at 25 mg/kg: 46%

## C=CC[C@@H]1COC(CC)(CC(=O)O)c2[nH]c3c(C)cccc3c21 (stereo not given in full)
[7]
  IC50: > 10 µM
Mus musculus [1]
  inhibition in vivo at 25 mg/kg: 15%
Rattus norvegicus [2]
  inhibition in vivo at 25 mg/kg: 31%

## CCC[C@H]1CCC(CC)(CC(=O)O)c2[nH]c3c(CC)cccc3c21 (stereo not given in full)
Mus musculus [1]
  inhibition in vivo at 25 mg/kg: 15%

## C=CC[C@H]1CCC(CC)(CC(=O)O)c2[nH]c3c(CCC)cccc3c21 (stereo not given in full)
[6]
  logP: 6.9
Mus musculus [5]
  ED50: 28.7 mg/kg
Rattus norvegicus [2]
  inhibition in vivo at 25 mg/kg: 39%

## C=CC[C@@H]1COC(CC)(CC(=O)O)c2[nH]c3c(CCC)cccc3c21 (stereo not given in full)
Mus musculus [1]
  inhibition in vivo at 25 mg/kg: 2%
Rattus norvegicus [2]
  inhibition in vivo at 25 mg/kg: 36%

## C=CC[C@H]1CC[C@](CC)(CC(=O)O)c2[nH]c3c(CC)cccc3c21
[7]
  IC50: 4 µM
Mus musculus [1]
  inhibition in vivo at 25 mg/kg: 5%
Rattus norvegicus [2]
  inhibition in vivo at 25 mg/kg: 0%

## CCc1cccc2c3c([nH]c12)C(CC)(CC(=O)O)OC[C@@H]3Cc1ccccc1 (stereo not given in full)
[6]
  logP: 5.6
Rattus norvegicus [2]
  inhibition in vivo at 25 mg/kg: 15%

## C=CC[C@@H]1COC(CC)(CC(=O)O)c2[nH]c3ccccc3c21 (stereo not given in full)
[7]
  IC50: > 10 µM
Mus musculus [1]
  inhibition in vivo at 25 mg/kg: 25%
Rattus norvegicus [2]
  inhibition in vivo at 25 mg/kg: 30%

## COc1ccc2c(c1)c(CC(=O)O)c(C)n2C(=O)c1ccc(Cl)cc1 [INDOMETHACIN]
[7]
  IC50: 0.011 µM
Mus musculus [5]
  ED50: 1.5 mg/kg

## C=CC[C@@H]1COC(CC)(CC(=O)O)c2[nH]c3c(CC)cccc3c21 (stereo not given in full)
Mus musculus [1]
  inhibition in vivo at 25 mg/kg: 33%
Rattus norvegicus [2]
  inhibition in vivo at 25 mg/kg: 55%

## CCC1(CC(=O)O)OC[C@H](Cc2ccccc2)c2c1[nH]c1ccccc21 (single isomer, unassigned) [DEXPEMEDOLAC]
[6]
  logP: 4.4
[7]
  IC50: 0.023 µM
Mus musculus [5]
  ED50: 2 mg/kg
Rattus norvegicus [2]
  inhibition in vivo at 25 mg/kg: 37%

## CCc1cccc2c3c([nH]c12)C(CC)(CC(=O)O)CC[C@H]3c1ccccc1 (stereo not given in full)
Mus musculus [1]
  inhibition in vivo at 25 mg/kg: 28%
Rattus norvegicus [2]
  inhibition in vivo at 25 mg/kg: 37%

## C=CC[C@H]1CCC(CC)(CC(=O)O)c2[nH]c3c(C)cccc3c21 (stereo not given in full)
[6]
  logP: 5.8
[7]
  IC50: 0.05 µM
Mus musculus [5]
  ED50: 8.3 mg/kg

## CCc1cccc2c3c([nH]c12)C(CC)(CC(=O)O)OCC3 (stereo not given) [ETODOLAC]
[7]
  IC50: 0.023 µM

## CCC1(CC(=O)O)CC[C@H](Cc2ccccc2)c2c1[nH]c1c(C)cccc21 (stereo not given in full)
[6]
  logP: 6.9
Mus musculus [5]
  ED50: 3.4 mg/kg
Rattus norvegicus [2]
  inhibition in vivo at 25 mg/kg: 43%

## CCC1(CC(=O)O)OC[C@@H](CCc2ccccc2)c2c1[nH]c1ccccc21 (stereo not given in full)
Mus musculus [8]
  inhibition in vivo at 25 mg/kg: 0%
Rattus norvegicus [2]
  inhibition in vivo at 25 mg/kg: 20%

## C=CC[C@H]1CCC(CC)(CC(=O)O)c2[nH]c3ccccc3c21 (stereo not given in full)
[6]
  logP: 5.2
[7]
  IC50: 0.05 µM
Mus musculus [5]
  ED50: 19.6 mg/kg

## C=CCC[C@@H]1CCC(CC)(CC(=O)O)c2[nH]c3c(CC)cccc3c21 (stereo not given in full)
Mus musculus [1]
  inhibition in vivo at 25 mg/kg: 0%
Rattus norvegicus [2]
  inhibition in vivo at 25 mg/kg: 16%

## CCC1(CC(=O)O)OC[C@H](Cc2ccccc2)c2c1[nH]c1c(C)cccc21 (stereo not given in full)
[6]
  logP: 5
Mus musculus [5]
  ED50: 4.7 mg/kg
Rattus norvegicus [2]
  inhibition in vivo at 25 mg/kg: 47%
